Experiments:
[1] = system: Mus musculus; test: Tested for its effect on testes weight 3 days after single oral dose (90 mg/kg); type: functional, Testis
In short: (§1)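 CD-1 outbred Swiss albino male mice, 5 per dose, single gavage on day 0 at 10 mL/kg. Vehicle was 0.15 M acetate buffer pH 5, ethanol/Tween-20/water (3:7:90), or 1% Tween-20 in water. CO2 euthanasia 72 h later. Testes weighed and histologically scored (spermatogenic index 0–6). Values are % reduction versus the assay's vehicle control. Positive control was 30 mg/kg of the parent compound. Significance by Dunnett's one-tailed t-test, p < 0.05.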

[2] = system: Mus musculus; test: Effect on spermatogenic index single oral dose of 30 mg/kg was given and the change after 1 hr of dosing was observed.; type: functional
In short: (§2)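 Male CD-1 outbred Swiss albino mice, single oral gavage in acetate buffer pH 5 (10 mL/kg), 3, 10 or 30 mg/kg, plus vehicle control. Killed on day 1, 3 or 14 after dosing (times are days, not hours). Testes removed, right and left weighed separately, sectioned for histology and scored on a 0–6 spermatogenic index. Body weight change recorded. Mean ± SEM, n = 5; p < 0.05 versus control.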

[3] = system: Mus musculus; test: Tested for its effect on spermatogenic index 3 days after single oral dose (90 mg/kg); type: functional; in short: as §1
[4] = system: Mus musculus; test: Effect on left testes weight single oral dose of 30 mg/kg was given and the change after 3 hr of dosing was observed.; type: functional, Testis; in short: as §2
[5] = system: Mus musculus; test: Effect on right testes weight single oral dose of 10 mg/kg was given and the change after 1 hr of dosing was observed.; type: functional, Testis; in short: as §2
[6] = system: Mus musculus; test: tested for its effect on spermatogenic index 3 days after single oral dose (3 mg/kg); type: functional
In short: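 Male CD-1 (ICR)BR outbred Swiss albino mice, 5/dose, single oral gavage dose (10 mL/kg) on day 0 in acetate buffer pH 5 or Tween-20-based vehicle; killed 72 h later. Testis cross-sections scored histologically on a 0–6 spermatogenic index (Sertoli only to >100 late spermatids/tubule). Reported as % reduction versus vehicle control; Dunnett's one-tailed t-test.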

[7] = system: Mus musculus; test: Effect on spermatogenic index single oral dose of 3 mg/kg was given and the change after 14 hr of dosing was observed; type: functional; in short: as §2
[8] = system: Mus musculus; test: Tested for its effect on mouse testes weight 3 days after single oral dose (30 mg/kg); type: functional, Testis; in short: as §1
[9] = system: Mus musculus; test: Tested for its effect on mouse testes weight 3 days after single sub cutaneous (10 mg/kg); type: functional, Testis
In short: (§3)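 CD-1 outbred Swiss albino male mice, 5 per dose, single subcutaneous injection on day 0 at 10 mL/kg in ethanol/Tween-20/water (3:7:90). Killed 72 h later. Testes weighed and scored for spermatogenic index (0–6). Results are % reduction versus vehicle control. Each assay included a 30 mg/kg positive control. Dunnett's one-tailed t-test, p < 0.05. Oral versus sc route compared by ANOVA.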

[10] = system: Mus musculus; test: Effect on change in body weight single oral dose of 10 mg/kg was given and the change after 14 hr of dosing was observed.; type: functional; in short: as §2
[11] = system: Mus musculus; test: Tested for its effect on testes weight 3 days after single oral dose (30 mg/kg); type: functional, Testis; in short: as §1
[12] = system: Mus musculus; test: Effect on left testes body weight single oral dose of 3 mg/kg was given and the change after 14 hr of dosing was observed.; type: functional, Testis; in short: as §2
[13] = system: Mus musculus; test: Effect on left testes body weight single oral dose of 10 mg/kg was given and the change after 14 hr of dosing was observed.; type: functional, Testis; in short: as §2
[14] = system: Mus musculus; test: Tested for its effect on testes weight 3 days after single sub cutaneous dose (10 mg/kg); type: functional, Testis; in short: as §3
[15] = system: Mus musculus; test: Effect on right testes weight single oral dose of 10 mg/kg was given and the change after 3 hr of dosing was observed.; type: functional, Testis; in short: as §2
[16] = system: Mus musculus; test: Tested for its effect on spermatogenic index 3 days after single oral dose (10 mg/kg); type: functional
In short: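 Male CD-1 (ICR) mice, 7 weeks old on arrival, 5 per dose, single gavage of 10 mL/kg on day 0. Vehicle was 0.15 M acetate buffer pH 5, ethanol/Tween-20/water 3:7:90, or 1% Tween-20. Mice were killed with CO2 at 72 h and testes weighed and scored for spermatogenic index (0–6 scale). Results are % reduction versus the vehicle control. Dunnett's one-tailed t-test.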

With CCN1CC[C@H]2[C@H](c3ccc(C)cc3)c3cc(C)ccc3[C@H]2C1.Cl as the compound, how does the Reduction [1] read?
Its Reduction is 4%.

What about the Spermatogenic index [2] of the same compound?
Its Spermatogenic index is 4.4.

What about the Reduction [3] of the same compound?
Its Reduction is -9%.

And the Testes weight [4]?
Its Testes weight is 78.2 mg.

What about the Spermatogenic index [5] of the same compound?
Its Spermatogenic index is 4.

And the Testes weight [5]?
Its Testes weight is 88.2 mg.

What about the Reduction [6] of the same compound?
The Reduction was 31%.

And the Spermatogenic index [7]?
Its Spermatogenic index is 6.

And the Reduction [8]?
The Reduction was 24%.

What about the Reduction [9] of the same compound?
The Reduction was -3%.

And the “Change in body weight” value [10]?
Its value is 3.18 g.

And the Reduction [11]?
The Reduction was 10%.

And the Testes weight [12]?
Its Testes weight is 119.3 mg.

And the Testes weight [13]?
The Testes weight was 101.6 mg.

And the Reduction [14]?
Its Reduction is -11%.

And the Spermatogenic index [15]?
Its Spermatogenic index is 5.1.

What about the Testes weight [15] of the same compound?
The Testes weight was 112.3 mg.

What about the Reduction [16] of the same compound?
The Reduction was 31%.

Reference: ChEMBL document CHEMBL1128250, “Structure-activity studies of 2,3,4,4a,5,9b-hexahydroindeno[1,2-c]pyridines as antispermatogenic agents for male contraception” (1995)
